Results published in ChEMBL document CHEMBL4033786, “Discovery of Novel 1-Cyclopentenyl-3-phenylureas as Selective, Brain Penetrant, and Orally Bioavailable CXCR2 Antagonists” (J Med Chem, 2018).
≈ marks a conversion by molar mass, not a printed value.

Assays:
[1] = Solubility of compound in fasted state simulated intestinal fluid measured after 4 hrs; type: physicochemical
In short: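 Solubility in FaSSIF, read after 4 h incubation.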

[2] = Efflux ratio of passive permeability in MDCK2-MDR1 cells transduced with BacMam2-BCRP at 3 uM after 90 mins by Transwell assay; type: ADME, cell-based, Canis lupus familiaris, MDCK-MDR1; conditions: dog
In short: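 MDCKII-MDR1 cells transduced with BacMam2-BCRP in Transwells. Compound at 3 μM was measured in duplicate, A→B and B→A, after 90 min, with and without 5 μM GF120918. ER = B→A/A→B permeability without inhibitor. System qualified with amprenavir and dantrolene ERs.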

[3] = Fraction unbound in Han-Wistar SOA rat model blood at 2 mg/kg administered via oral gavage by UPLC/MS/MS analysis; type: ADME, organism-based
[4] = test system: Blood; test: Dose normalized AUC (0 to 7 hrs) in Han-Wistar SOA rat model blood at 2 mg/kg administered via oral gavage by UPLC/MS/MS analysis; type: ADME, organism-based; conditions: in vivo
In short: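 Male Han-Wistar rats were given 2 mg/kg by oral gavage as a suspension in DMSO:1% methylcellulose (1:99). Blood (cardiac puncture, EDTA-K2, under isoflurane) and brains were collected at 0.25–7 h. Brain was homogenised in 3-fold PBS, samples were protein-precipitated and quantified by UPLC/MS/MS.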

[5] = Unbound brain-to-blood concentration ratio in Han-Wistar SOA rat model at 2 mg/kg administered via oral gavage by UPLC/MS/MS analysis; type: ADME, organism-based; conditions: read-out: K(p,uu,brain)
In short: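 Male Han-Wistar rats given a single 2 mg/kg oral gavage as a suspension in DMSO:1% methylcellulose (1:99). Blood was taken by cardiac puncture under isoflurane at 0.25–7 h, diluted 1:3 with water, and brains were homogenized in 3-fold PBS. Samples were extracted by acetonitrile protein precipitation and quantified by UPLC/MS/MS. Kp = brain DNAUC0-7h/blood DNAUC0-7h; Kp,uu = Kp×Fu,br/Fu,bl.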

[6] = Clearance in Wistar rat blood at 0.98 mg/kg, iv measured up to 4 hrs post dose; type: ADME, organism-based
[7] = Volume of distribution at steady state in Wistar rat at 0.98 mg/kg, iv measured up to 4 hrs post dose; type: ADME, organism-based; conditions: in vivo, read-out: Vdss
[8] = Elimination half life in Wistar rat at 0.98 mg/kg, iv measured up to 4 hrs post dose; type: ADME, organism-based; conditions: in vivo, read-out: beta t1/2 (converted)
[9] = Tmax in Wistar rat at 2.41 mg/kg, po measured up to 4 hrs post dose; type: ADME, organism-based; conditions: in vivo
[10] = Clearance in dog blood at 0.85 mg/kg, iv measured up to 4 hrs post dose; type: ADME, organism-based, Canis lupus familiaris
[11] = test system: Canis familiaris; test: Dose normalized AUC (0 to infinity) in dog at 0.85 mg/kg, iv measured up to 4 hrs post dose; type: ADME, organism-based, Canis lupus familiaris; conditions: in vivo
[12] = test system: Canis familiaris; test: Dose normalized AUC (0 to infinity) in dog at 1.29 mg/kg, po measured up to 4 hrs post dose; type: ADME, organism-based, Canis lupus familiaris; conditions: in vivo
[13] = Oral bioavailability in dog at 1.29 mg/kg measured up to 4 hrs after dose; type: ADME, organism-based, Canis lupus familiaris; conditions: in vivo
[14] = target: T1, C-C chemokine receptor type 6 (Homo sapiens, UniProt P51684); test: Agonist activity at CCR6 (unknown origin)
T1 sequence (P51684 whole entry): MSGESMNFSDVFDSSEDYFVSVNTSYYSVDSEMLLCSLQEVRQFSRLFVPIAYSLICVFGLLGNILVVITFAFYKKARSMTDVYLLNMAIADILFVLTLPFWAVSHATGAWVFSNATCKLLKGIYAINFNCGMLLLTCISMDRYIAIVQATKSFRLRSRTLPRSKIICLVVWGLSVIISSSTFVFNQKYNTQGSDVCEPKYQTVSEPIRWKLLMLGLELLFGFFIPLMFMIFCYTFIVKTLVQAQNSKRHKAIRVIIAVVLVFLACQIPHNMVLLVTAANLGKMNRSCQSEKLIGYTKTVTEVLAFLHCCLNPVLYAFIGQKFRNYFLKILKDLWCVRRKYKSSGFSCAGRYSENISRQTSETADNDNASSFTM
In short: (§1)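 β-arrestin assays run in both agonist and antagonist modes across a panel of 18 CXC and CC chemokine receptors.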

[15] = target: T2, C-C chemokine receptor type 9 (Homo sapiens, UniProt P51686); test: Agonist activity at CCR9 (unknown origin); in short: as §1
T2 sequence (P51686 whole entry): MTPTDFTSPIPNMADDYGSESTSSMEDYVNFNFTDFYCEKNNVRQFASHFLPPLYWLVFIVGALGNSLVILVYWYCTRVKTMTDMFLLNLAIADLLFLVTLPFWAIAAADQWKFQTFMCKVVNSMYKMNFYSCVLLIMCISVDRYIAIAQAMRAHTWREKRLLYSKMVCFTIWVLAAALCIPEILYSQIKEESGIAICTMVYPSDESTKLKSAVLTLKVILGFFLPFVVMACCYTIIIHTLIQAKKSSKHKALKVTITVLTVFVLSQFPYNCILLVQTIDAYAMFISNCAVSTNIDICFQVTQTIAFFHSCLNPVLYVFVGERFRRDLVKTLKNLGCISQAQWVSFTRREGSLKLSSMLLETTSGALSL

[16] = target: CX3C chemokine receptor 1 (Homo sapiens, UniProt P49238); test: Agonist activity at CX3CR1 (unknown origin); in short: as §1
Sequence of CX3C chemokine receptor 1 (P49238 whole entry, the tested form may be a part): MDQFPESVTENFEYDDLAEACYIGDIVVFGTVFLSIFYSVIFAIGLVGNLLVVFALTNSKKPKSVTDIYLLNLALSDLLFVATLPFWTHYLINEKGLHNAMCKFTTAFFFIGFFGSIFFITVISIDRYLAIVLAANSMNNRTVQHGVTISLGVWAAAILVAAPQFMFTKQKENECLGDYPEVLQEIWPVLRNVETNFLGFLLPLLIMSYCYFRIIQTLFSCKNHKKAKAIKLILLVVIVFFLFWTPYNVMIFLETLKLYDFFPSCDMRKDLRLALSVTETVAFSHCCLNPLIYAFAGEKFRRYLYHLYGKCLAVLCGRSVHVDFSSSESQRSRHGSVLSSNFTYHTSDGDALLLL

[17] = target: T3, C-X-C chemokine receptor type 2 (Homo sapiens, UniProt P25025); test: Agonist activity at TEV protease cleavage site linked GAL4-VP16-fused recombinant human CXCR2 expressed in cells assessed as induction of beta-arrestin recruitment by CCF4-AM-fluorescence based FRET assay; type: cell-based
T3 sequence (P25025 whole entry): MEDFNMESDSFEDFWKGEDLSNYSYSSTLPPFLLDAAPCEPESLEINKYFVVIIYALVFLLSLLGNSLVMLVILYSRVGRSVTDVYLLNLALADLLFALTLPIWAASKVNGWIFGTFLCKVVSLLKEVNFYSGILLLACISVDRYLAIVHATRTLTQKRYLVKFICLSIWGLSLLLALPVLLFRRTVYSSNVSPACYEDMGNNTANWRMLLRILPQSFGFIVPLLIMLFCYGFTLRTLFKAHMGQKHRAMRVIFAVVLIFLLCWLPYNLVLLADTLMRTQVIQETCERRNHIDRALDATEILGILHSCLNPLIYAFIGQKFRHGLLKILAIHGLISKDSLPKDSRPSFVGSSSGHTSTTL
In short: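 Part of an 18-receptor chemokine panel run in agonist and antagonist modes. Stable line carrying human CXCR2 linked to a TEV site and Gal4-VP16 was starved 24 h at 37 °C, 5% CO2, and incubated overnight with compound dispensed in DMSO. CCF4-AM substrate was loaded for 2 h at room temperature in the dark. Read-out was the background-subtracted 460/530 nm ratio, with sigmoidal curve fit.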

[18] = target: T4, C-X-C chemokine receptor type 3 (Homo sapiens, UniProt P49682); test: Agonist activity at CXCR3 (unknown origin); in short: as §1
T4 sequence (P49682 whole entry): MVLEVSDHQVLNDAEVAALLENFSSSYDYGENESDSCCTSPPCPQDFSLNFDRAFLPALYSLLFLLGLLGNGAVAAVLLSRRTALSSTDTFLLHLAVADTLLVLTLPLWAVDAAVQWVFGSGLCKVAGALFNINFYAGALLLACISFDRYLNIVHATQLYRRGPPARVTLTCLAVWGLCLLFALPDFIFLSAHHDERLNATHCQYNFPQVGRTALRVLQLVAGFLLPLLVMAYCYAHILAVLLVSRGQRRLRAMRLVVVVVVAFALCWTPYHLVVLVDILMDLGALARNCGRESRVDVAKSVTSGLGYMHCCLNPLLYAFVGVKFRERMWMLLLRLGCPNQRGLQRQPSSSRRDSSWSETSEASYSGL

[19] = target: C-X-C chemokine receptor type 5 (Homo sapiens, UniProt P32302); test: Agonist activity at CXCR5 (unknown origin); in short: as §1
Sequence of C-X-C chemokine receptor type 5 (P32302 whole entry): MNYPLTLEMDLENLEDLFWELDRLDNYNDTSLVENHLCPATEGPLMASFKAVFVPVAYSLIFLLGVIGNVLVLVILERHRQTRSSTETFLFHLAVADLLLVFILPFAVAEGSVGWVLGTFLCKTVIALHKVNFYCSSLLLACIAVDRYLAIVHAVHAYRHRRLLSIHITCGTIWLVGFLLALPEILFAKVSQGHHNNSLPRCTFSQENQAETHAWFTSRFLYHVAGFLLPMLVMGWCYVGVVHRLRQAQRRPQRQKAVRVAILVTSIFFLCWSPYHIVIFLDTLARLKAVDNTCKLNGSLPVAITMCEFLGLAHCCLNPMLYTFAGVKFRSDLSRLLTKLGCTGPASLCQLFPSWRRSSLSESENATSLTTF

[20] = target: C-X-C chemokine receptor type 6 (Homo sapiens, UniProt O00574); test: Agonist activity at CXCR6 (unknown origin); in short: as §1
Sequence of C-X-C chemokine receptor type 6 (O00574 whole entry): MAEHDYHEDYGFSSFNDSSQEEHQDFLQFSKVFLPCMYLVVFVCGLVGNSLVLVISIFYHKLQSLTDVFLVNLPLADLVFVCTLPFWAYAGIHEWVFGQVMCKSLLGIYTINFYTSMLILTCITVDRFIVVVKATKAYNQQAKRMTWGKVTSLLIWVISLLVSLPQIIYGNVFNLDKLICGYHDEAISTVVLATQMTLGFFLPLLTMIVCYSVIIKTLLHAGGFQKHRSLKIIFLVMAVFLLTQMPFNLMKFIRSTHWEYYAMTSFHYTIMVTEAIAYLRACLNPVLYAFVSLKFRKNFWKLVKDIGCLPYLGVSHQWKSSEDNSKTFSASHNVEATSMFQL

[21] = target: T5, Atypical chemokine receptor 3 (Homo sapiens, UniProt P25106); test: Agonist activity at CXCR7 (unknown origin); in short: as §1
T5 sequence (P25106 whole entry): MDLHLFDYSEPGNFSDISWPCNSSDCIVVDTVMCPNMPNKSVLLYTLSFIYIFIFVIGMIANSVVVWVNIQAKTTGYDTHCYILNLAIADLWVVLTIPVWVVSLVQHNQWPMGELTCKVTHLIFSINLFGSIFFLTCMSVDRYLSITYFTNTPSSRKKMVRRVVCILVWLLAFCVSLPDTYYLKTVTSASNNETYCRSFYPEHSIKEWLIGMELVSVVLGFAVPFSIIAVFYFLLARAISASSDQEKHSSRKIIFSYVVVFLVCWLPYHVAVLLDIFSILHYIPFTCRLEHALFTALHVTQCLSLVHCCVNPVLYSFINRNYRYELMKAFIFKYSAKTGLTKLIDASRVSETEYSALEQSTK

[22] = target: C-C chemokine receptor type 3 (Homo sapiens, UniProt P51677); test: Antagonist activity at CCR3 (unknown origin); in short: as §1
Sequence of C-C chemokine receptor type 3 (P51677 whole entry): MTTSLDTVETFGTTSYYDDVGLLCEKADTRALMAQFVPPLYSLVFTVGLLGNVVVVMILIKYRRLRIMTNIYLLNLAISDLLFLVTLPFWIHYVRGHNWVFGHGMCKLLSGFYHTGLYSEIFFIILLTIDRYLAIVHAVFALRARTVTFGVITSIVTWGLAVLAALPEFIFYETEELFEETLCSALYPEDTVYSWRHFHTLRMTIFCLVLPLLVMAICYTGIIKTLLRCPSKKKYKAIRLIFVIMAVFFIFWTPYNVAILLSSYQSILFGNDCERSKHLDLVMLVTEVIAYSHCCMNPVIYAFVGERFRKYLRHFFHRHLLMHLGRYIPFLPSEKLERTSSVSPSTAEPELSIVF

[23] = target: T1, C-C chemokine receptor type 6; test: Antagonist activity at CCR6 (unknown origin); in short: as §1
[24] = target: C-C chemokine receptor type 7 (Homo sapiens, UniProt P32248); test: Antagonist activity at CCR7 (unknown origin); in short: as §1
Sequence of C-C chemokine receptor type 7 (P32248 whole entry): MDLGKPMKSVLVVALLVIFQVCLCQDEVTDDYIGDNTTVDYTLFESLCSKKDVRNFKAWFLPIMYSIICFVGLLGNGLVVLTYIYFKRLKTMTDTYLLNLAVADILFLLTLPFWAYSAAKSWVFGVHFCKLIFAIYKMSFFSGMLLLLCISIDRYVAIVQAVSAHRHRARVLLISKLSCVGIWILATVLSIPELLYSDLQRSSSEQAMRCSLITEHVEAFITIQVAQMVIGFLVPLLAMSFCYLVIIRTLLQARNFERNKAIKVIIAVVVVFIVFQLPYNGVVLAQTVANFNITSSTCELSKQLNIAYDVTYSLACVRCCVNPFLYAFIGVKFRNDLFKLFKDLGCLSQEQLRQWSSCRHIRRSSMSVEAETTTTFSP

[25] = target: T2, C-C chemokine receptor type 9; test: Antagonist activity at CCR9 (unknown origin); in short: as §1
[26] = target: T4, C-X-C chemokine receptor type 3; test: Antagonist activity at CXCR3 (unknown origin); in short: as §1
[27] = target: T5, Atypical chemokine receptor 3; test: Antagonist activity at CXCR7 (unknown origin); in short: as §1
[28] = test system: Rattus norvegicus; test: Antiinflammatory activity in Wistar rat air pouch model assessed as inhibition of carrageenan-induced neutrophil infiltration administered po bid starting from day 3 post air reinflation at 4 hrs post carrageenan induction measured on day 6 post last dose; type: functional, organism-based
In short: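 Male Wistar rats aged 8–10 weeks received 20 mL air, then 10 mL re-inflations on days 3 and 6. Oral dosing of vehicle or 1, 3 or 10 mg/kg BID ran from day 3, given on day 6 just before re-inflation and 1 mL 2% carrageenan. Pouch lavage (4 mL PBS) was taken at 4 h, and neutrophils were counted on Giemsa-stained cytospins as % of vehicle.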

[29] = Intrinsic clearance in rat hepatocytes; type: ADME, cell-based, Hepatocyte
[30] = target: C-X-C chemokine receptor type 2 (Mus musculus, UniProt P35343); test: Antagonist activity at CXCR2 in C57 mouse whole blood assessed as inhibition of GROalpha-stimulated CD11b upregulation preincubated for 2 hr followed by GROalpha stimulation measured after 10 mins by FITC-staining based FACS analysis
Sequence of C-X-C chemokine receptor type 2 (Mus musculus, UniProt P35343) (P35343 whole entry): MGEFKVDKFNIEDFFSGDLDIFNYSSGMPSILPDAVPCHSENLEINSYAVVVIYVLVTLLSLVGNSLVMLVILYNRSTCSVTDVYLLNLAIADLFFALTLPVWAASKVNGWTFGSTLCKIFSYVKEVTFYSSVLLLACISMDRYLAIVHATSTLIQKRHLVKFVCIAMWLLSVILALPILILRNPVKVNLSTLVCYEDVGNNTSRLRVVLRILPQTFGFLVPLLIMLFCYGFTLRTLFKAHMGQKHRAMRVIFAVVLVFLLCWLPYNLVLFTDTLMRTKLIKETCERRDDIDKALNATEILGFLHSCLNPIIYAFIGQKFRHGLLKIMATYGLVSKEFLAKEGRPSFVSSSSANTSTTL

## CC1=CCC[C@H]1NC(=O)Nc1ccc(Cl)c(S(=O)(=O)[C@@]2(C)CCOC2)c1O
[1]
  solubility at 4 h: 21 µg/mL (≈ 50.6 µM)
[2]
  efflux ratio at 1.5 h, 3 µM: 2
[3]
  fraction unbound: 0.027
[4]
  AUC/dose: 651 ng·h/mL/mg/kg
[5]
  Kp uu: 0.63
[6]
  clearance: 9.1 mL/min/kg
[7]
  Vd: 2.1 L/kg
[8]
  half-life: 4.3 h
[9]
  Tmax: 1 h
[10]
  clearance: 5.6 mL/min/kg
[11]
  AUC/dose: 2996 ng·h/mL/mg/kg
[12]
  AUC/dose: 2298 ng·h/mL/mg/kg
[13]
  bioavailability: 76%
[14]
  EC50: > 10 µM
[15]
  EC50: > 10 µM
[16]
  EC50: > 10 µM
[17]
  EC50: > 10 µM
[18]
  EC50: > 10 µM
[19]
  EC50: > 10 µM
[20]
  EC50: > 10 µM
[21]
  EC50: > 10 µM
[22]
  IC50: > 10 µM
[23]
  IC50: > 10 µM
[24]
  IC50: > 10 µM
[25]
  IC50: > 10 µM
[26]
  IC50: > 10 µM
[27]
  IC50: > 10 µM
[28]
  inhibition: Dose-dependent effect
[29]
  CLH: 7.7 mL/min/g
[30]
  IC50: 0.0059 µM
